Test results: ChEMBL document CHEMBL4028909, “Discovery of an Orally Bioavailable Benzofuran Analogue That Serves as a β-Amyloid Aggregation Inhibitor for the Potential Treatment of Alzheimer's Disease” (J Med Chem, 2018)

Experiments:
[1] = target: Amyloid-beta precursor protein (Homo sapiens) (UniProt P05067); assay: Induction of HFIP-pretreated amyloid beta (1 to 42) (unknown origin) disaggregation at 3.1 to 50 uM after 1 hr by Thioflavin-T fluorescence assay relative to control
Mus musculus [2] = assay: Reversal of cognitive deficit in amyloid beta (1 to 42)-treated Alzheimer's disease ICR mouse model assessed as step-through latency time at 10 mg/kg, po administered for 3 consecutive days by passive avoidance test; type: functional
How it was run: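 Acute AD model: preformed Aβ aggregates injected into the brains of normal mice. Compound given orally for three consecutive days, then step-through passive avoidance was tested by a standard protocol. Read-out is step-through latency (sec), compared against control and vehicle groups.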

[3] = Ratio of AUC in ICR mouse brain to AUC in ICR mouse plasma at 10 mg/kg, po measured at 6 hrs; type: ADME, organism-based; conditions: read-out: Ratio AUC
How it was run: (§1)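 ICR mice (n=3) given a single oral dose of 10 mg/kg. Brain and plasma were sampled over nine hours, at 0.333, 1, 3, 6 and 9 h. Kp was calculated as AUC_brain/AUC_plasma.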

[4] = AUClast in mouse at 30 mg/kg, po; type: ADME, organism-based; set-up: dose 30 mg/kg, time 0 - last, route oral; conditions: in vivo
How it was run: (§2)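 Mice received a single dose of 3 mg/kg i.v. or 3, 10 or 30 mg/kg orally. Plasma concentration-time profiles were analysed for AUC from zero to infinity and to the last measured time (hr*ng/mL), Cmax (ng/mL, C0 after i.v.), Tmax and terminal half-life (hr), and oral bioavailability (%).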

[5] = Initial concentration in mouse at 3 mg/kg, iv; type: ADME, organism-based; conditions: in vivo; how it was run: as §2
Mus musculus [6] = assay: AUC (infinity) in mouse at 3 mg/kg, iv; type: ADME, organism-based; set-up: dose 3 mg/kg, route intravenous, time infinity; conditions: in vivo; how it was run: as §2
Canis familiaris = assay: Volume of distribution at steady state in po dosed dog; type: ADME, organism-based, Canis lupus familiaris; conditions: in vivo
[7] = Half-life in po dosed rat; conditions: in vivo
[8] = Half-life in po dosed dog; conditions: in vivo
Mus musculus [9] = assay: Reversal of cognitive deficit in double APP/PS1 transgenic Alzheimer's disease mouse model assessed as increase in spatial memory function by measuring spontaneous alternation at 100 mg/kg, po qd administered for 8 weeks by Y maze test (reference value: 52.64 +/- 4.15%); type: functional
How it was run: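 APP/PS1 double transgenic mice, 29 weeks old, dosed orally once daily at 30 or 100 mg/kg for eight weeks. Y-maze spontaneous alternation (%) was then measured against vehicle-treated mice, and mice were watched for apparent toxicity.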

[10] = Oral bioavailability in dog; type: ADME, organism-based, Canis lupus familiaris; conditions: in vivo
[11] = AUC in po dosed rat; type: ADME, organism-based; conditions: in vivo
[12] = Cmax in po dosed ICR mouse; type: ADME, organism-based; set-up: route oral; conditions: in vivo
[13] = AUClast in mouse at 3 mg/kg, po; type: ADME, organism-based; set-up: dose 3 mg/kg, time 0 - last, route oral; conditions: in vivo; how it was run: as §2
Cytochrome P450 2A6 = target: T1, Cytochrome P450 2A6 (Homo sapiens, UniProt P11509); assay: Inhibition of CYP2A6 in human liver microsomes preincubated for 5 mins followed by addition of NADPH generating system measured after 20 mins by LC-MS/MS analysis; type: ADME
T1 sequence (P11509 whole entry): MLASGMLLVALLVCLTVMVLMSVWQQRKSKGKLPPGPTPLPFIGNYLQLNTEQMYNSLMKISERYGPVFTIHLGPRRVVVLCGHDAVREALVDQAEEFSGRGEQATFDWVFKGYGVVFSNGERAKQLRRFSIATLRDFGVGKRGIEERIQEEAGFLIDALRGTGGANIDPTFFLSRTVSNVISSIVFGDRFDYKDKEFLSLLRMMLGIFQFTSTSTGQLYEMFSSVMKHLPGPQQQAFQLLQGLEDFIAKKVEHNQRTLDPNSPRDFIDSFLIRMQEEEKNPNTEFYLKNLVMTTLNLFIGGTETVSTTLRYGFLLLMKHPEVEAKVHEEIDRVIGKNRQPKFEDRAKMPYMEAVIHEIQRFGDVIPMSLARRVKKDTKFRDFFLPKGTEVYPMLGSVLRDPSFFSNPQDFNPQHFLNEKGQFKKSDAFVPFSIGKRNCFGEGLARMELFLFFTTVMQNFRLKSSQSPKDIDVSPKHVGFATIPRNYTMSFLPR
How it was run: (§3)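 Inhibition of each CYP isozyme (1A2, 2A6, 2C8, 2C9, 2C19, 2D6, 3A4) was measured in human liver microsomes. IC50 values were reported in μM.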

Rattus norvegicus = assay: Volume of distribution at steady state in po dosed rat; type: ADME, organism-based; conditions: in vivo
[14] = Half life in po ICR mouse; type: ADME, organism-based; conditions: in vivo
Mus musculus [15] = assay: Antiamyloidogenic activity in po dosed double APP/PS1 transgenic Alzheimer's disease mouse model assessed as decrease in amyloid beta (1 to 42) levels in brain administered as qd for 8 weeks by sandwich ELISA; type: functional, organism-based
How it was run: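 APP/PS1 mice, 29 weeks old, were dosed orally once daily for eight weeks at 30 or 100 mg/kg, with a vehicle group. Brain tissue was homogenized and amyloid fibrils were solubilized to monomers. Aβ1-40 and Aβ1-42 were then quantified by immunoassay with antibodies specific to monomeric Aβ.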

[16] = Cmax in po dosed dog; type: ADME, organism-based, Canis lupus familiaris; set-up: route oral; conditions: in vivo
[17] = AUC in po dosed monkey; type: ADME, organism-based, Macaca mulatta; conditions: rhesus monkey, in vivo
[18] = Tmax in mouse at 10 mg/kg, po; type: ADME, organism-based; conditions: in vivo
How it was run: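 Mouse pharmacokinetics: single i.v. dose of 3 mg/kg, or oral doses of 3, 10 and 30 mg/kg. Plasma concentration–time curves gave T1/2 (terminal, hr), Tmax (hr), Cmax, AUC and bioavailability (%).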

[19] = Clearance in iv dosed dog; type: ADME, organism-based, Canis lupus familiaris; conditions: in vivo
[20] = AUC (infinity) in mouse at 10 mg/kg, po; type: ADME, organism-based; set-up: dose 10 mg/kg, time infinity, route oral; conditions: in vivo; how it was run: as §2
[21] = Oral bioavailability in mouse at 3 mg/kg; type: ADME, organism-based; conditions: in vivo; how it was run: as §2
Rhesus monkey = assay: Volume of distribution at steady state in po dosed monkey; type: ADME, organism-based, Macaca mulatta; conditions: in vivo
Cytochrome P450 2C19 = Cytochrome P450 2C19 (Homo sapiens, UniProt P33261); assay: Inhibition of CYP2C19 in human liver microsomes preincubated for 5 mins followed by addition of NADPH generating system measured after 20 mins by LC-MS/MS analysis; type: ADME; how it was run: as §3
[22] = Ratio of AUC in ICR mouse brain to AUC in ICR mouse plasma at 10 mg/kg, po measured at 3 hrs; type: ADME, organism-based; conditions: read-out: Ratio AUC; how it was run: as §1

Sequence of Cytochrome P450 2C19 (P33261 whole entry): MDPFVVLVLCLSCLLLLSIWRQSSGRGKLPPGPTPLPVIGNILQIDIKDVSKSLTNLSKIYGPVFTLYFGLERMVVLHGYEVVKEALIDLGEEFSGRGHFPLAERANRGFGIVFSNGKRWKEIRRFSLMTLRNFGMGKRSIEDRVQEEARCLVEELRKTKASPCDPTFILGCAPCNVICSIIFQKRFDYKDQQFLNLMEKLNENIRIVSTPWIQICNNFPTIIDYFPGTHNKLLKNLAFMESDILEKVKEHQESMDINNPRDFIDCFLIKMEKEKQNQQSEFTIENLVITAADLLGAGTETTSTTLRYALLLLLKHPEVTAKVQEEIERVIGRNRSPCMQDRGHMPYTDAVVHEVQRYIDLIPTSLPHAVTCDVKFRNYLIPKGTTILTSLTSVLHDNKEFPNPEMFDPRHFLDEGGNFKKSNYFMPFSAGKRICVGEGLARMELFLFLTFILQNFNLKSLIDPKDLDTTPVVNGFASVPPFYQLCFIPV
Sequence of Amyloid-beta precursor protein (Homo sapiens) (P05067 whole entry): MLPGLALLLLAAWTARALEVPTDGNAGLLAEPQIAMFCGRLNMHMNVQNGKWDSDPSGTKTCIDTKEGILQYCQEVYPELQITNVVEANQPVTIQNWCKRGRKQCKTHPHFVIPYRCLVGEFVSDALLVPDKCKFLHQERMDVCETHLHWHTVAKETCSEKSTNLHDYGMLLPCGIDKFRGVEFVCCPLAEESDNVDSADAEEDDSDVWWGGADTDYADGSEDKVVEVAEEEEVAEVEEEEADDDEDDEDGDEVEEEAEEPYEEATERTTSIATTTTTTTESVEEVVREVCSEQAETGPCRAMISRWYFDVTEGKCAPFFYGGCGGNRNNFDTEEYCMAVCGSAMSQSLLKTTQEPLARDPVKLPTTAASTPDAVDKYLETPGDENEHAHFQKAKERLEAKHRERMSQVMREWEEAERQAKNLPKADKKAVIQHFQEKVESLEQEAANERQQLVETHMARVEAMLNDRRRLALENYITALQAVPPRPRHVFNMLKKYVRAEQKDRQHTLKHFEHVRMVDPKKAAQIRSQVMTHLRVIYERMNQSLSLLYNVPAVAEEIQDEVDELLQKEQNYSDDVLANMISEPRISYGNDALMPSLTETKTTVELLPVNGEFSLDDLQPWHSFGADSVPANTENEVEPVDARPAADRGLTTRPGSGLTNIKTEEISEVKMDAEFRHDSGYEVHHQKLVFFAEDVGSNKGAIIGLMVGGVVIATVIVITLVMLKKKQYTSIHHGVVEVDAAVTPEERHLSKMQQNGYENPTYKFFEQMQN

Activity [1]: 40%
Kp at 6 h [3]: 1.2
AUC(0-t) [4]: 10400 ng·h/mL
C0 [5]: 4870 ng/mL
AUC (Mus musculus [6]): 1325.1 ng·h/mL
Vdss (Canis familiaris): 2.7 L/kg
t1/2 [7]: 3.8 h
t1/2 [8]: 1.4 h
bioavailability [10]: 25%
AUC [11]: 4200 ng·h/mL
Cmax [12]: 944 ng/mL
AUC(0-t) [13]: 246 ng·h/mL
IC50 (Cytochrome P450 2A6): > 50 µM
Vdss (Rattus norvegicus): 10 L/kg
half-life [14]: 5.87 h
Cmax [16]: 1610 ng/mL
AUC [17]: 13700 ng·h/mL
Tmax [18]: 0.7 h
clearance [19]: 29 mL/min/kg
AUC(0-inf) [20]: 2290 ng·h/mL
bioavailability [21]: 21.4%
Vdss (Rhesus monkey): 3.8 L/kg
IC50 (Cytochrome P450 2C19): > 50 µM
Kp at 3 h [22]: 1.2
Compound: COCCCc1ccc2oc(-c3ccc(OC)c(OC)c3)cc2c1
Time (Mus musculus [2]): 201.2 s
Activity (Mus musculus [9]): 63.93%
Activity (Mus musculus [15]): Dose-dependent effect
